# Measured values: ChEMBL document CHEMBL1125247, “Muscarinic cholinergic agonists and antagonists of the 3-(3-alkyl-1,2,4-oxadiazol-5-yl)-1,2,5,6-tetrahydropyridine type. Synthesis and structure-activity relationships” (J Med Chem, 1991)
# Assays:
# [1] = target: Muscarinic acetylcholine receptor; assay: In vitro binding affinity to muscarinic acetylcholine receptor site in rat brain assayed using [3H]oxotremorine-M as the radioligand.; format: tissue-based
# [2] = target: Muscarinic acetylcholine receptor (Rattus norvegicus) (UniProt P08482+P08483+P08485+P08911+P10980)
# [3] = target: Muscarinic acetylcholine receptor; assay: (§1) Agonist activity at muscarinic acetylcholine receptor in isolated guinea pig ileum.; format: functional, tissue-based, Cavia porcellus
# [4] = target: Muscarinic acetylcholine receptor; assay: In Vitro binding affinity to the muscarinic acetylcholine receptor site in rat brain by using [3H]QNB as the radioligand.; format: tissue-based
# [5] = target: Muscarinic acetylcholine receptor M3 (Cavia porcellus) (UniProt Q8VH26); assay: Antagonist activity at muscarinic acetylcholine receptor in isolated guinea pig ileum.; format: functional, tissue-based
# Chain of Muscarinic acetylcholine receptor M3 (Cavia porcellus) (Q8VH26 1-587): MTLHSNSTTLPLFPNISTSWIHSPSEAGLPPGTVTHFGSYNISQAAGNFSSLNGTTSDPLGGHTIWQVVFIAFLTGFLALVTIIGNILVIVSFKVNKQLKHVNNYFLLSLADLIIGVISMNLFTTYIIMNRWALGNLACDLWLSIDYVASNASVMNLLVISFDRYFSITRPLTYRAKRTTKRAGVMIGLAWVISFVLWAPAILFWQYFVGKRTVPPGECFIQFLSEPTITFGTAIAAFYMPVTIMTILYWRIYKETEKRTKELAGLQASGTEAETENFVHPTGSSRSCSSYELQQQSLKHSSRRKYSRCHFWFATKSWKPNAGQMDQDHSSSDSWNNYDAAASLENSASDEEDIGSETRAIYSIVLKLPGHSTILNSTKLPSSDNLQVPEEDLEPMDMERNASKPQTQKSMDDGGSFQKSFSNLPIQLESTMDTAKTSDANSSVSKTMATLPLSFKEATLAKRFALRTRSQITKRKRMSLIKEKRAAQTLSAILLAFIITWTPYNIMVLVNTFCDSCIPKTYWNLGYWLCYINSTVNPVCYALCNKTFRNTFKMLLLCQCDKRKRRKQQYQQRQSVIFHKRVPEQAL
# How it was run: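 Isolated guinea pig ileum in tyrode solution; agonist dose-response curves built sequentially with 30-s contact time. Antagonist added to the tyrode 5 min before agonist responses were retested. K_B from regression analysis using at least four points, n = 4-8 per point.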
# [6] = target: Muscarinic acetylcholine receptor (Cavia porcellus); assay: Antagonist activity at muscarinic acetylcholine receptor in isolated guinea pig ileum.
# [7] = target: Muscarinic acetylcholine receptor; assay: as §1; format: functional, tissue-based, Cavia porcellus; remark: listed apart in the source
# How it was run: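 Isolated ileum in Tyrode solution. Cumulative-free sequential agonist dose-response curves, 30-s contact time per dose. Contraction read out; EC50 derived from the curves. Efficacy expressed as percent of maximal contraction relative to the full agonist acetylcholine.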
# [8] = target: Muscarinic acetylcholine receptor (Cavia porcellus); assay: Antagonistic activity at muscarinic acetylcholine receptor in isolated guinea pig ileum.
SMILES,IC50 [1] [µM],Muscarinic agonist index [2],EC50 [3] [µM],IC50 [4] [µM],Kb [5] [µM],Kb [6] [µM],Kb [8] [µM],EC50 [7] [µM]
CCCCc1noc(C2=CCCNC2)n1,0.0121,339,0.32,25.3,,,,
CCCCc1noc(C2=CCC3CCC2N3C)n1 (configuration not stated),0.181,8,> 30,8.9,0.22,,,
CCc1nc(C2=CCCN(C)C2)no1.O=C(O)C(=O)O,0.954,26,> 30,156,,5.75,,
CCCc1nc(C2=CCCN(C)C2)no1.O=C(O)C(=O)O,0.681,80,> 30,88,3.38,,,
CCCCc1noc(C2CN3CCC2CC3)n1 (configuration not stated),0.0585,4,,1.5,0.07,,,> 30
CCOCCc1noc(C2=CCCN(C)C2)n1.O=C(O)C(=O)O,0.107,65,1.28,42.8,,,,
CCCCCCCCc1noc(C2=CCCN(C)C2)n1.O=C(O)C(=O)O,0.0599,30,1.46,11,,,,
CCCCc1noc(C2=CCC(C)N(C)C2)n1 (configuration not stated),0.145,11,> 30,10.2,0.13,,,
CCCCc1noc(C2=CC(C)CNC2)n1 (configuration not stated),0.685,15,> 30,64.3,,,,
CCCCCCCc1noc(C2=CCCN(C)C2)n1.O=C(O)C(=O)O,0.0283,52,0.13,9.1,,,,
CCCCc1noc(C2=CCCN(CC)C2)n1,0.0862,39,> 30,20.6,0.7,,,

# Continued, in another order:
IC50 [1] [µM],Muscarinic agonist index [2],EC50 [3] [µM],IC50 [4] [µM],Kb [5] [µM],Kb [6] [µM],Kb [8] [µM],SMILES,EC50 [7] [µM]
0.011,520,0.2,35.3,,,,CCc1noc(C2=CCCN(C)C2)n1.O=C(O)C(=O)O,
0.144,47,0.72,41.5,,,,COCCc1noc(C2=CCCN(C)C2)n1.O=C(O)C(=O)O,
0.0123,540,0.032,41,,,,Cc1noc(C2=CCCN(C)C2)n1.O=C(O)C(=O)O,
0.102,15,> 30,10.8,1.55,,,CN1CCC=C(c2nc(C3CCCC3)no2)C1.O=C(O)C(=O)O,
0.182,14,> 30,15.8,0.2,,,CC(C)c1noc(C2=CCCN(C)C2)n1.O=C(O)C(=O)O,
0.191,11,,12.9,,,0.65,CN1CCC=C(c2nc(C3CCC3)no2)C1.O=C(O)C(=O)O,> 30
0.0078,235,1,11.3,,,,CN1CCC=C(c2nc(CC3CC3)no2)C1.O=C(O)C(=O)O,
0.0141,181,0.15,15.8,,,,CCCCc1noc(C2=CCCN(C)C2)n1.O=C(O)C(=O)O,
0.286,5,> 30,9,0.2,,,CN1CCC=C(c2nc(C(C)(C)C)no2)C1.O=C(O)C(=O)O,
0.0435,249,0.42,66.9,,,,COCc1noc(C2=CCCN(C)C2)n1.O=C(O)C(=O)O,
0.0063,447,0.1,17.4,,,,CCCc1noc(C2=CCCN(C)C2)n1.O=C(O)C(=O)O,
0.078,14,> 30,6.8,0.15,,,CN1CCC=C(c2nc(C3CC3)no2)C1.O=C(O)C(=O)O,
0.955,68,> 30,401,,8,,Cc1nc(C2=CCCN(C)C2)no1.O=C(O)C(=O)O,
> 0.85,< 3,> 30,16,0.16,,,CN1CCC=C(c2nc(C3CCCCCC3)no2)C1.O=C(O)C(=O)O,
0.0369,29,0.62,6.7,,,,CCCCCc1noc(C2=CCCN(C)C2)n1.O=C(O)C(=O)O,
